APP 5'UTR act – activates APP 5'UTR luciferase reporter; AID 1276; activation, % at 2 µM; SH-SY5Y APP 5'UTR luciferase reporter, luminescence; zero percent = DMSO vehicle wells; 190,000 tested, 1% active;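 active = activation above a set limit, based on mean plus 3 SD of controls, cut at about 140% in these data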
STAT1 blocker – STAT1 signaling inhibition | NIH 3T3 STAT1-luciferase reporter, IFN-gamma, luminescence | inhibition, % at 5.5 µM | 200,000 tested, 0.35% active;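 active = inhibition above a set limit, the mean inhibition across all tested compounds plus 3 SD, cut at about 34% in these data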;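 note: 0% = IFN-gamma with DMSO and 100% = IFN-gamma with 300 µM nifuroxazide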
NF-kB expr up – NF-kB expression increase, human neuronal cells; NF-kB reporter expression; active compounds read high; fold change at 12.5 µM; 190,000 tested, 1.6% active; in the data active = fold change above about 3.3
STAT3 activator – activators of IL-6 induced STAT3 signaling | U3A cells, IL-6 STAT3-luciferase reporter, luminescence; 100% = signal with IL-6 EC80 alone | activation (% of control), % at 5.6 µM | 190,000 tested, 0.91% active | AID 871;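 active = activation above the screen-wide mean of compound activation plus 3 SD, cut at about 130% in these data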;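 note: 0% = background luminescence of wells with medium and substrate only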
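System – human U3A cells carrying STAT3-luciferase construct · Probe or stimulus – Interleukin-6, 33 ng/mL · Schedule – compound 1 h, then IL-6 6 h at 37 °C · Signal – luminescence from STAT3-driven luciferase reporter · Evaluation – percent of IL-6-only median luminescence · Benchmarks – IL-6-only high control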
STAT3 inh-1 – reduces IL-6 driven STAT3 reporter signal. U3A cells, IL-6 STAT3-luciferase reporter, luminescence; host cell line lacks STAT1. inhibition, % at 5.5 µM. 190,000 tested, 0.89% active. AID 862;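 active = inhibition above the mean inhibition across all screened compounds plus 3 SD, cut at about 44% in these data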;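 note: 0% = DMSO only wells and 100% = 100 µM nifuroxazide control wells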
STAT1 activator – STAT1 signaling activation; NIH 3T3 STAT1-luciferase reporter, IFN-gamma, luminescence; 100% = IFN-gamma alone, no compound; activation (% of control), % at 5.5 µM; 200,000 tested, 2.6% active; AID 932;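 active = activation above the screen-wide mean activation plus 3 SD, cut at about 130% in these data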;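 note: raw ratio to IFN-gamma control signal so 100% means no change and 0% no light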
STAT3 inh-2 – STAT3 inhibition, confirmation assay; shares compounds with STAT3 inh-1; U3A cells, IL-6 STAT3 luciferase reporter, luminescence; cell line lacks STAT1; inhibition, % at 5.7 µM; 1,200 tested, 45% active; AID 1265;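 active = inhibition above the hit cutoff computed for the primary STAT3 screen, cut at about 44% in these data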;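 note: 0% = IL-6 plus DMSO and 100% = IL-6 plus nifuroxazide control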
NFkB inh STAT3ct – counter-screen for STAT3 inhibitors: NF-kappaB inhibition | HEK293T NF-kB luciferase reporter, TNF-alpha induced | AID 1308 | 1,200 tested, 36% active | inhibition, % at 5.7 µM | shares compounds with STAT3 inh-1;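 active = inhibition above the mean of solvent-only control wells plus 3 SD, cutoff set per campaign, cut at about 13% in these data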;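 note: 0% = TNF-alpha with DMSO and 100% = TNF-alpha with MG high control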
STAT1 inh STAT3c – inhibits STAT1, counter-screen to STAT3 inhibitors; NIH 3T3 STAT1-luciferase reporter, IFN-gamma induced, luminescence; 1,200 tested, 27% active; shares compounds with STAT3 inh-1; AID 1317; inhibition, % at 5.7 µM;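 active = inhibition above the mean plus 3 SD of solvent-only control wells, limit set per screening run, cut at about 16% in these data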;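 note: 0% = DMSO with IFN-gamma and 100% = nifuroxazide control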
The depositor's hits bear a star; / = no result shown; ! = a repeat was not active. Shown are actives, neighbours in structure and some others; about 4.9% of the full set was active somewhere.

SMILES	APP 5'UTR act	STAT1 blocker	NF-kB expr up	STAT3 activator	STAT3 inh-1	STAT1 activator	STAT3 inh-2	NFkB inh STAT3ct	STAT1 inh STAT3c
Cc1nnc(NC(=O)c2sc3ccccc3c2Cl)s1	65.4	23.7	3.31*	44.8	66.2*	78.3	45.4*	13.3*	19.2*
CC(=O)c1c(C)[nH]c(C(=O)COC(=O)CCCOc2ccccc2)c1C	-0.3	4.1	1.08	97.3	8.8	96.1	/	/	/
COC(=O)c1ccc(NC(=O)c2ccc(CN3CCOCC3)cc2)cc1	-4.2	0.5	1.1	58.2	54.1*	99.5	39.5	1.1	-5.4
CCCCNC(=O)c1onc(CCl)c1C(=O)OC	-4.3	-3.1	1.07	101.9	4.9	102.8	/	/	/
Cc1ccc(Cl)cc1N1CCN(C(=O)COc2ccc(S(=O)(=O)NC(C)C)cc2)CC1	45.0	10.6	0.71	55.5	60.0*	90.4	49.4*	10.0	10.2
Cc1ccc(N(CC(=O)NCCSc2ccccn2)S(=O)(=O)c2ccc(F)cc2)cc1	-4.6	-2.2	0.82	101.8	0.3	100.3	/	/	/
Cc1ccc2nc(NC(=O)CCCc3nc4ccccc4s3)sc2c1	62.0	-14.6	1.38	66.2	40.9	113.5	/	/	/
Cc1ccc(NC(=O)c2sc3ccccc3c2Cl)nc1	191.8*	-31.0	3.2	66.0	49.0*	127.9	-0.5	0.4	-72.2
N#Cc1c(NC(=O)CSc2ncn[nH]2)sc2c1CCCC2	/	21.2	0.46	52.0	60.4*	80.4	57.0*	18.0*	2.3
O=C(Nc1ccc(NC(=O)c2ccco2)nc1)c1ccco1	164.2*	-0.7	4.03*	57.4	53.5*	98.7	5.0	-21.8	-62.2
COC(=O)Cn1c(CN2CCN(c3ccc(F)cc3)CC2)nc2c1c(=O)n(C)c(=O)n2C	-13.2	/	0.82	/	/	/	/	/	/
c1ccc(OCCCCn2cnc3ccccc32)cc1	10.4	12.8	0.95	65.8	43.5*	88.3	34.9	-6.7	-2.5
CCC(C)(C)c1ccc(OCCCC[n+]2cccc(C)c2)c(C(C)(C)CC)c1	-2.6	29.2	0.49	45.0	66.7*	72.7	50.4*	2.3	15.8
CCCCC(=O)Nc1cccc(-c2nnc(-c3ccccc3)o2)c1	28.3	-22.6	0.77	79.4	28.1	117.2	/	/	/
COc1cc(CO)cc(Br)c1OCC(=O)Nc1cccc2ccccc12	0.3	-4.5	0.89	106.8	-0.6	102.2	/	/	/
Cc1ccc2cc(CCNC(=O)c3ccco3)c(=O)[nH]c2c1	47.3	-30.5	2.39	94.8	7.3	128.1	/	/	/
Cc1ccc(COC(=O)c2nn(C)c(=O)c3ccccc23)cc1	4.5	20.0	0.86	60.2	52.0*	81.1	46.6*	17.3*	20.7*
C=CCn1c(C)cc(C(=O)CSc2nc3ccccc3[nH]2)c1C	121.9	30.0	0.74	21.9	98.7*	73.3	61.0*	14.6*	-64.5
O=C(/C(C=Nc1cccc(C(F)(F)F)c1)=C(/O)c1ccco1)C(F)(F)F	24.8	-8.7	1.62	105.6	-9.3	107.7	/	/	/
O=C1CC(c2ccccc2)CC(O)=C1C=Nc1ccccc1 (centres undefined)	9.1	-10.6	1.25	103.3	-1.7	109.3	/	/	/
CCCC(=O)N1CCN(c2ccc(NC(=O)c3cc4ccccc4o3)cc2Cl)CC1	6.6	11.7	0.34	60.1	50.3*	89.1	43.2	2.6	-2.5
CC(=O)Nc1ccccc1OCC(=O)c1cc(C)n(Cc2cccs2)c1C	17.0	7.0	0.47	37.2	79.4*	94.7	84.1*	27.4*	-15.9
Cc1cc(C(=O)CSc2nnc(-c3cccs3)o2)c(C)n1-c1ccccc1	-1.7	24.4	0.48	63.9	47.4*	78.3	19.5	17.1*	-18.4
CCn1c(SCC(=O)NCc2ccco2)nc2ccccc2c1=O	-11.5	3.4	1.06	97.3	5.5	95.1	/	/	/
COc1ccc(CC(=O)Nc2cccc(SC)c2)cc1OC	-13.5	17.8	1.01	63.0	47.2*	82.5	44.0*	8.6	13.9
SMILES	APP 5'UTR act	STAT1 blocker	NF-kB expr up	STAT3 activator	STAT3 inh-1	STAT1 activator	STAT3 inh-2	NFkB inh STAT3ct	STAT1 inh STAT3c
O=C(Nc1ccc(Br)cc1)c1ccc(N2C(=O)C3CC=C(Cl)CC3C2=O)cc1 (centres undefined)	-10.6	-1.4	1.1	63.7	46.6*	101.3	33.0	-15.4	-17.4
Cc1cccc2cc(-c3ccccc3)c(-c3ccccc3)c[n+]12	0.3	25.7	0.61	63.6	45.7*	77.4	19.2	-9.8	1.3
O=S(=O)(c1ccc(Br)cc1)c1nc(-c2ccco2)oc1NCC1CCCO1 (centres undefined)	0.8	5.2	1.03	103.2	0.1	94.8	/	/	/
Cc1cc(NC(=O)CSc2cn(C)c3ccccc23)no1	-29.4	13.1	1.03	96.8	12.5	88.1	/	/	/
Cc1ccc(/C=C/c2nnc(-c3cccs3)o2)cc1	1.8	10.0	5.15*	51.9	63.8*	91.0	24.1	-8.9	-40.0
O=C(CCc1nnc(CCC2CCCCC2)o1)NCc1ccon1	5.2	-1.9	1.46	100.2	4.9	100.0	/	/	/
CCN1/C(=C/c2ccc3cc(C)ccc3[n+]2CC)Sc2ccccc21	-80.6	25.9	0.17	24.1	90.6*	77.0	87.6*	37.1*	21.0*
CC(C)(C)c1csc(NC(=O)Cc2cccs2)n1	11.8	-13.9	1.08	87.7	19.2	109.4	/	/	/
Cc1nn(C)c(Cl)c1CN1CCN(C2CCCC2)C(CCO)C1 (centres undefined)	-16.0	-9.2	1.1	99.5	5.0	106.9	/	/	/
O=C(Nc1nc2c(F)cc(F)cc2s1)c1ccccn1	17.9	19.2	4.18*	47.5	66.0*	81.8	33.9	-19.9	-130.9
O=C(c1ccc(Cl)cc1)N1CCCCC(Sc2nnc(-c3ccc4c(c3)OCO4)o2)C1=O (centres undefined)	-8.4	14.2	0.67	21.3	98.3*	87.9	85.1*	69.7*	39.6*
COc1ccccc1NC(=O)Cc1nn(C)c(=O)c2ccccc12	7.6	24.0	0.83	57.3	53.5*	85.3	53.7*	13.1*	17.5*
c1ccc2c(c1)OCC(CNc1ncnc3sccc13)O2 (centres undefined)	-3.5	21.2	1.3	27.6	84.1*	80.7	86.9*	32.3*	19.8*
